Measured values from different studies.
Each line is one published result; the experiments were not run side by side.
Target: Dual specificity tyrosine-phosphorylation-regulated kinase 2 (DYRK2, Homo sapiens, UniProt Q92630)
Sequence (Q92630 1-601, as in one of the studies): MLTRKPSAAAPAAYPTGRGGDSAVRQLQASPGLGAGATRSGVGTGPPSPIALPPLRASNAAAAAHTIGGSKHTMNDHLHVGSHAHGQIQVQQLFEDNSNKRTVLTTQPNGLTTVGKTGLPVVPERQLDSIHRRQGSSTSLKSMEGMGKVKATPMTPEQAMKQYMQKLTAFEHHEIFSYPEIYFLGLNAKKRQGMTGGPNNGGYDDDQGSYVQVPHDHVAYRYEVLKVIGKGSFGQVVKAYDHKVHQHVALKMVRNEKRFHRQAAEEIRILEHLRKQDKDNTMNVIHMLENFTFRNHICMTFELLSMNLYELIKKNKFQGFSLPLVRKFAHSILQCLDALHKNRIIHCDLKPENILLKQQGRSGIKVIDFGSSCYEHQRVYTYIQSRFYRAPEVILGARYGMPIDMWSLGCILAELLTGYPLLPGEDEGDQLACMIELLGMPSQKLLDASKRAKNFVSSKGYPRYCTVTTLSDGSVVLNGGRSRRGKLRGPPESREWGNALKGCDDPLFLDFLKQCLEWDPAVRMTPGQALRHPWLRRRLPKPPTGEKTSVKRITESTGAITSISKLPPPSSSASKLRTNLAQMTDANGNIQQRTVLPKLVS

O=C(O)c1ccc2c(c1)nc(NCc1ccccc1)c1ncncc12  remaining activity (enzyme activity, inhibitor, radiometric; 1 µM): 37%
Nc1ncnc2occ(-c3ccc(NC(=O)Nc4cc(C(F)(F)F)ccc4F)cc3)c12  remaining signal (cell-free assay, inhibitor; 20 µM): 19%
O=C1Nc2ccc(Cl)cc2C1=Cc1cc(Cl)c(O)c(Cl)c1  remaining signal (cell-free assay; 0.5 µM): 94%
CN1CC(Oc2cnc(C#N)cc2-c2ccn3nc(NC(=O)C4CC4)cc3c2)C1  inhibition (enzyme activity, inhibitor; 1 µM): 3%
Cn1cncc1C1=CN(c2ncnc3[nH]cnc23)CCS1  inhibition (enzyme activity, inhibitor, radiometric; 50 nM): 20.6%
FC(F)(F)Oc1cccc(-c2cnc3ccc(-c4ccncc4)nn23)c1  activity vs control (enzyme activity, inhibitor, radiometric; 1 µM): 52%
O=C(Nc1cccnn1)N1CC(C/C=C/c2cncc(Oc3ccc(C(F)(F)F)cn3)n2)C1  remaining binding (cell-free assay, competition with immobilised ligand; 1 µM): 81%
Cc1cc(NC(=O)c2cccc3cc(-c4cccc5[nH]nc(N)c45)ccc23)ccc1F  activity vs control (enzyme activity, inhibitor; 0.1 µM): 98%
CCCCN(CCCC)C(=O)CN1C[C@@H](c2cc(OC)c3c(c2)OCO3)[C@H](C(=O)O)[C@H]1CC(C)(C)CCC  remaining binding (cell-free assay, competition with immobilised ligand; 1 µM): 82.9%
COc1cccc(CCNc2nc3cc(C(=O)O)ccc3c3cncnc23)c1  remaining activity (enzyme activity, inhibitor, radiometric; 1 µM): 59%
Cc1ccc(Nc2nccc(N(C)c3ccc4c(C)n(C)nc4c3)n2)cc1S(N)(=O)=O  inhibition (enzyme activity, inhibitor; 0.3 µM): -8%
Cc1nc(Cc2cccc(C(F)(F)F)c2)sc1-c1ccc(C(N)=O)nc1  remaining binding (cell-free assay, competition with immobilised ligand; 1 µM): 90%
O=C(O)c1ccc2c(c1)nc(Nc1cccc(F)c1)c1ncncc12  remaining activity (enzyme activity, inhibitor, radiometric; 1 µM): 33%
O=C(O)c1cc(-c2ccc(C3CCNCC3)cc2)c2ccc(-c3ccc(C(F)(F)F)cc3)cc2c1  remaining binding (cell-free assay, competition with immobilised ligand; 1 µM): 100%
CCCS(=O)(=O)Nc1ccc(F)c(C(=O)c2c[nH]c3ncc(-c4ccc(Cl)cc4)cc23)c1F  inhibition (enzyme activity, inhibitor; 1 µM): < 10%
O=C1NC(=O)c2cc(Nc3ccc(F)cc3)c(Nc3ccc(F)cc3)cc21  remaining signal (cell-free assay; 0.5 µM): 89.1%
O=C(O)c1ccc2c(c1)nc(Nc1ccccc1)c1ncncc12  remaining activity (enzyme activity, inhibitor, radiometric; 1 µM): 54%
CCN(CC)CCNC(=O)c1c(C)[nH]c(/C=C2\C(=O)Nc3ccc(F)cc32)c1C  inhibition (enzyme activity, inhibitor; 0.3 µM): -5%
O=C(N1CCS(=O)(=O)CC1)N1C[C@H](c2ccc(OC(F)(F)F)cc2)C[C@H](c2nc(C3CC3)no2)C1  remaining binding (cell-free assay, competition with immobilised ligand; 1 µM): 100%
COc1cccc(Nc2nc3cc(C(=O)O)ccc3c3cnccc23)c1  remaining activity (enzyme activity, inhibitor, radiometric; 1 µM): 14%
Cc1c(C(=O)O)cc(-c2ccc(C3CCNCC3)cc2)c2ccc(-c3ccc(C(F)(F)F)cc3)cc12  remaining binding (binding, competition with immobilised ligand; 1 µM): 100%
N#CCCc1ccc2c(c1)-c1[nH]c3ccc([N+](=O)[O-])cc3c1CC(=O)N2  remaining signal (cell-free assay; 0.5 µM): 46.8%
O=C(O)c1ccc2c(c1)nc(Nc1ccccc1Cl)c1ncncc12  remaining activity (enzyme activity, inhibitor, radiometric; 1 µM): 60%
Cc1ccc(NC(=O)c2ccc(CN3CCN(C)CC3)cc2)cc1Nc1nc(-c2cccnc2)cs1  remaining signal (cell-free assay; 0.5 µM): 109%
Cc1c[nH]c2nccc(Oc3c(F)cc(Nc4cc(Cl)nc(N)n4)cc3F)c12  remaining binding (cell-free assay, competition with immobilised ligand; 0.1 µM): 100%
O=C(O)c1ccc2c(c1)nc(NCCc1cccc(F)c1)c1ncncc12  remaining activity (enzyme activity, inhibitor, radiometric; 1 µM): 52%
CSc1cccnc1N1CCN(Cc2nc3ccccc3[nH]2)CC1  remaining binding (cell-free assay, competition with immobilised ligand; 1 µM): 81%
O=C(O)c1ccc2c(c1)nc(Nc1ccc(F)c(Cl)c1)c1ccncc12  remaining activity (enzyme activity, inhibitor, radiometric; 1 µM): 5%
